Measured values published in ChEMBL document CHEMBL3045285, “Synthesis and insecticidal activities of novel anthranilic diamides containing modified N-pyridylpyrazoles” (2010).

Columns and labels:
Assay type in all cases: functional
Mythimna separata [1] = experiment: Insecticidal activity against fourth-instar larval stage of Mythimna separata (Oriental armyworm) in compound pretreated Zea mays L. Tangyu 10 leaves assessed as mortality at 20 mg/l at 25 +/-1 degC after 2 days
Summary of the method: (§1)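 Greenhouse-reared fourth-instar oriental armyworm larvae. Corn (Tangyu 10) leaves laid on moist filter paper in Petri dishes, sprayed with test solution (200 mg/L solution diluted in distilled water), then air-dried. Ten larvae per dish. Held at 25 ± 1 °C; mortality scored dead/alive 2 days post-treatment. Triplicate treatments, Abbott-corrected, 0–100 scale.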

Mythimna separata [2] = experiment: Insecticidal activity against fourth-instar larval stage of Mythimna separata (Oriental armyworm) in compound pretreated Zea mays L. Tangyu 10 leaves assessed as mortality at 50 mg/l at 25 +/-1 degC after 2 days; summary of the method: as §1
Mythimna separata [3] = experiment: Insecticidal activity against fourth-instar larval stage of Mythimna separata (Oriental armyworm) in compound pretreated Zea mays L. Tangyu 10 leaves assessed as mortality at 100 mg/l at 25 +/-1 degC after 2 days; summary of the method: as §1
Mythimna separata [4] = experiment: Insecticidal activity against fourth-instar larval stage of Mythimna separata (Oriental armyworm) in compound pretreated Zea mays L. Tangyu 10 leaves assessed as mortality at 200 mg/l at 25 +/-1 degC after 2 days; summary of the method: as §1
Mythimna separata [5] = experiment: Insecticidal activity against fourth-instar larval stage of Mythimna separata (Oriental armyworm) in compound pretreated Zea mays L. Tangyu 10 leaves assessed as mortality at 5 mg/l at 25 +/-1 degC after 2 days; summary of the method: as §1
Mythimna separata [6] = experiment: Insecticidal activity against fourth-instar larval stage of Mythimna separata (Oriental armyworm) in compound pretreated Zea mays L. Tangyu 10 leaves assessed as mortality at 10 mg/l at 25 +/-1 degC after 2 days; summary of the method: as §1
Plutella xylostella [7] = experiment: Insecticidal activity against second-instar larval stage of Plutella xylostella (diamondback moth) in cabbage leaves assessed as mortality at 0.25 mg/l at 25 +/-1 degC treated for 3 secs before larva infestation measured after 2 days by leaf-dip method; conditions: 48 h
Summary of the method: (§2)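 Greenhouse-reared diamondback moth larvae tested by leaf-dip method at 25 ± 1 °C. Test solution made at 200 mg/L, then diluted with distilled water to working concentrations. Mortality scored dead/alive, corrected with Abbott's formula and expressed on a 0–100 scale.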

Plutella xylostella [8] = experiment: Insecticidal activity against second-instar larval stage of Plutella xylostella (diamondback moth) in cabbage leaves assessed as mortality at 0.5 mg/l at 25 +/-1 degC treated for 3 secs before larva infestation measured after 2 days by leaf-dip method; conditions: 48 h; summary of the method: as §2
Plutella xylostella [9] = experiment: Insecticidal activity against second-instar larval stage of Plutella xylostella (diamondback moth) in cabbage leaves assessed as mortality at 1 mg/l at 25 +/-1 degC treated for 3 secs before larva infestation measured after 2 days by leaf-dip method; conditions: 48 h; summary of the method: as §2
Plutella xylostella [10] = experiment: Insecticidal activity against second-instar larval stage of Plutella xylostella (diamondback moth) in cabbage leaves assessed as mortality at 2.5 mg/l at 25 +/-1 degC treated for 3 secs before larva infestation measured after 2 days by leaf-dip method; conditions: 48 h; summary of the method: as §2
Plutella xylostella [11] = experiment: Insecticidal activity against second-instar larval stage of Plutella xylostella (diamondback moth) in cabbage leaves assessed as mortality at 5 mg/l at 25 +/-1 degC treated for 3 secs before larva infestation measured after 2 days by leaf-dip method; conditions: 48 h; summary of the method: as §2
Plutella xylostella [12] = experiment: Insecticidal activity against second-instar larval stage of Plutella xylostella (diamondback moth) in cabbage leaves assessed as mortality at 10 mg/l at 25 +/-1 degC treated for 3 secs before larva infestation measured after 2 days by leaf-dip method; conditions: 48 h; summary of the method: as §2
Plutella xylostella [13] = experiment: Insecticidal activity against second-instar larval stage of Plutella xylostella (diamondback moth) in cabbage leaves assessed as mortality at 20 mg/l at 25 +/-1 degC treated for 3 secs before larva infestation measured after 2 days by leaf-dip method; conditions: 48 h; summary of the method: as §2
Plutella xylostella [14] = experiment: Insecticidal activity against second-instar larval stage of Plutella xylostella (diamondback moth) in cabbage leaves assessed as mortality at 0.125 mg/l at 25 +/-1 degC treated for 3 secs before larva infestation measured after 2 days by leaf-dip method; conditions: 48 h; summary of the method: as §2
Mythimna separata [15] = experiment: Insecticidal activity against fourth-instar larval stage of Mythimna separata (Oriental armyworm) in compound pretreated Zea mays L. Tangyu 10 leaves assessed as mortality at 2.5 mg/l at 25 +/-1 degC after 2 days; summary of the method: as §1

SMILES	mortality at 20 µg/mL (Mythimna separata [1])	mortality at 50 µg/mL (Mythimna separata [2])	mortality at 100 µg/mL (Mythimna separata [3])	mortality at 200 µg/mL (Mythimna separata [4])	mortality at 5 µg/mL (Mythimna separata [5])	mortality at 10 µg/mL (Mythimna separata [6])	mortality at 0.25 µg/mL (Plutella xylostella [7])	mortality at 0.5 µg/mL (Plutella xylostella [8])	mortality at 1 µg/mL (Plutella xylostella [9])	mortality at 2.5 µg/mL (Plutella xylostella [10])	mortality at 5 µg/mL (Plutella xylostella [11])	mortality at 10 µg/mL (Plutella xylostella [12])	mortality at 20 µg/mL (Plutella xylostella [13])	mortality at 0.125 µg/mL (Plutella xylostella [14])	mortality at 2.5 µg/mL (Mythimna separata [15])
CNC(=O)c1cc(Cl)cc(C)c1NC(=O)c1cc(COS(C)(=O)=O)nn1-c1ncccc1Cl	40%	100%	100%	100%	–	–	–	–	–	–	–	–	–	–	–
CNC(=O)c1cc(Cl)cc(C)c1NC(=O)c1cc(CNC(=O)C(F)(F)F)nn1-c1ncccc1Cl	100%	100%	100%	100%	40%	100%	0%	40%	80%	100%	100%	100%	100%	–	–
CNC(=O)c1cc(Cl)cc(C)c1NC(=O)c1cc(COS(=O)(=O)c2ccc(C)cc2)nn1-c1ncccc1Cl	80%	100%	100%	100%	–	–	–	–	–	–	–	–	–	–	–
CNC(=O)c1cc(Cl)cc(C)c1NC(=O)c1cc(COC(=O)C(F)(F)F)nn1-c1ncccc1Cl	20%	100%	100%	100%	–	–	–	–	–	–	–	–	–	–	–
CNC(=O)c1cc(Cl)cc(C)c1NC(=O)c1cc(COC(C)=O)nn1-c1ncccc1Cl	100%	100%	100%	100%	–	0%	–	–	0%	45%	70%	90%	100%	–	–
CC(=O)OCc1cc(C(=O)Nc2c(C)cc(Cl)cc2C(=O)NC(C)(C)C)n(-c2ncccc2Cl)n1	100%	100%	100%	100%	20%	100%	25%	50%	70%	95%	100%	100%	100%	0%	–
CNC(=O)c1cc(Cl)cc(C)c1NC(=O)c1cc(CN=[N+]=[N-])nn1-c1ncccc1Cl	100%	100%	100%	100%	100%	100%	75%	100%	100%	100%	100%	100%	100%	45%	40%
CC(=O)OCc1cc(C(=O)Nc2c(C)cc(Cl)cc2C(=O)NC(C)C)n(-c2ncccc2Cl)n1	100%	100%	100%	100%	–	20%	–	–	0%	60%	95%	100%	100%	–	–
CC(=O)OCc1cc(C(=O)Nc2c(C)cccc2C(=O)NC(C)C)n(-c2ncccc2Cl)n1	100%	100%	100%	100%	–	0%	–	–	–	–	0%	60%	100%	–	–
CNC(=O)c1cc(Cl)cc(C)c1NC(=O)c1cc(COC(=O)COC(C)=O)nn1-c1ncccc1Cl	40%	100%	100%	100%	–	–	–	–	–	–	–	–	–	–	–
CNC(=O)c1cc(Cl)cc(C)c1NC(=O)c1cc(C(=O)Nc2ccccc2)nn1-c1ncccc1Cl	0%	100%	100%	100%	–	–	–	–	–	–	–	–	–	–	–
CNC(=O)c1cc(Cl)cc(C)c1NC(=O)c1cc(CNC(C)=O)nn1-c1ncccc1Cl	0%	100%	100%	100%	–	–	–	–	–	–	–	–	–	–	–
CNC(=O)c1cc(C(=O)Nc2c(C)cc(Cl)cc2C(=O)NC(C)(C)C)n(-c2ncccc2Cl)n1	100%	100%	100%	100%	40%	100%	30%	85%	100%	100%	100%	100%	100%	0%	–
CCCCNC(=O)c1cc(C(=O)Nc2c(C)cc(Cl)cc2C(=O)NC)n(-c2ncccc2Cl)n1	20%	100%	100%	100%	–	–	–	–	–	–	–	–	–	–	–
CCCNC(=O)c1cccc(C)c1NC(=O)c1cc(COC(C)=O)nn1-c1ncccc1Cl	40%	100%	100%	100%	–	–	–	–	–	–	–	–	–	–	–
CNC(=O)c1cc(Cl)cc(C)c1NC(=O)c1cc(C(=O)NC(C)C)nn1-c1ncccc1Cl	60%	100%	100%	100%	–	–	–	–	–	–	–	–	–	–	–
CC(=O)OCc1cc(C(=O)Nc2c(C)cc(Cl)cc2C(=O)NCc2ccccc2)n(-c2ncccc2Cl)n1	40%	100%	100%	100%	–	–	–	–	–	–	–	–	–	–	–
CC(=O)OCc1cc(C(=O)Nc2c(C)cccc2C(=O)NC2CC2)n(-c2ncccc2Cl)n1	40%	100%	100%	100%	–	–	–	–	–	–	–	–	–	–	–
CNC(=O)c1cc(Cl)cc(C)c1NC(=O)c1cc(C(=O)NC(C)(C)C)nn1-c1ncccc1Cl	40%	100%	100%	100%	–	–	–	–	–	–	–	–	–	–	–
CNC(=O)c1cc(Cl)cc(C)c1NC(=O)c1cc(COC(=O)CCCCl)nn1-c1ncccc1Cl	60%	100%	100%	100%	–	–	–	–	–	–	–	–	–	–	–
CNC(=O)c1cc(C(=O)Nc2c(C)cc(Cl)cc2C(=O)NC2CC2)n(-c2ncccc2Cl)n1	100%	100%	100%	100%	–	20%	–	–	–	–	–	0%	50%	–	–
CC(=O)OCc1cc(C(=O)Nc2c(C)cc(Cl)cc2C(=O)NC2CC2)n(-c2ncccc2Cl)n1	100%	100%	100%	100%	–	0%	0%	40%	60%	90%	100%	100%	100%	–	–
CNC(=O)c1cc(Cl)cc(C)c1NC(=O)c1cc(COC(=O)c2ccccc2)nn1-c1ncccc1Cl	40%	100%	100%	100%	–	–	–	–	–	–	–	–	–	–	–
